# From ChEMBL document CHEMBL4270594, “Design, synthesis and pharmacological evaluation of new 3-(1H-benzimidazol-2-yl)quinolin-2(1H)-one derivatives as potential antitumor agents” (Eur J Med Chem, 2018)
# Active and inactive are the calls of the source. The rule behind the calls is not given here.
# Test system: SK-OV-3
# Test: Cytotoxicity against human SKOV3 cells after 48 hrs by MTT assay
# Type: functional, cell-based
# Conditions: SK-OV-3, 48 h
# Summary of the method: (§1)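 MTT cytotoxicity assay run against HepG2 and BEL-7404 liver cancer, SK-OV-3 ovarian, NCI-H460 large-cell lung cancer and HL-7702 normal liver cells. 5-fluorouracil and cisplatin served as positive controls. IC50 is given as mean ± SD of three repeat experiments.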
row,SMILES,IC50
1,O=c1[nH]c2cc3c(cc2cc1-c1nc2cc(F)ccc2[nH]1)OCO3,> 100 µM
2,COc1ccc2[nH]c(=O)c(-c3nc4cc(F)ccc4[nH]3)cc2c1,> 100 µM
3,Cc1ccc2[nH]c(=O)c(-c3nc4cc(Br)ccc4[nH]3)cc2c1,> 100 µM
4,COc1ccc2[nH]c(=O)c(-c3nc4cc(Br)ccc4[nH]3)cc2c1,> 100 µM
5,O=c1[nH]c2ccccc2cc1-c1nc2cc([N+](=O)[O-])ccc2[nH]1,> 100 µM
6,Cc1cc2nc(-c3cc4cc5c(cc4[nH]c3=O)OCO5)[nH]c2cc1C,10.6 µM
7,O=c1[nH]c2ccccc2cc1-c1nc2cc(Br)ccc2[nH]1,11.4 µM
8,Cc1ccc2[nH]c(=O)c(-c3nc4cc(Cl)ccc4[nH]3)cc2c1,33 µM
9,Cc1ccc2[nH]c(=O)c(-c3nc4cc([N+](=O)[O-])ccc4[nH]3)cc2c1,> 100 µM
10,COc1ccc2[nH]c(=O)c(-c3nc4ccccc4[nH]3)cc2c1,> 100 µM
11,O=c1[nH]c2cc3c(cc2cc1-c1nc2ccccc2[nH]1)OCO3,32.2 µM
12,COc1ccc2[nH]c(=O)c(-c3nc4cc(C)c(C)cc4[nH]3)cc2c1,> 100 µM
13,O=c1[nH]c2ccccc2cc1-c1nc2ccccc2[nH]1,13.8 µM
14,O=c1[nH]c2cc3c(cc2cc1-c1nc2cc([N+](=O)[O-])ccc2[nH]1)OCO3,> 100 µM
15,Cc1ccc2[nH]c(=O)c(-c3nc4ccccc4[nH]3)cc2c1,> 100 µM
16,O=c1[nH]c2ccccc2cc1-c1nc2cc(F)ccc2[nH]1,18.3 µM
17,Cc1ccc2[nH]c(=O)c(-c3nc4cc(F)ccc4[nH]3)cc2c1,> 100 µM
18,COc1ccc2[nH]c(=O)c(-c3nc4cc([N+](=O)[O-])ccc4[nH]3)cc2c1,> 100 µM
19,Cc1cc2nc(-c3cc4ccccc4[nH]c3=O)[nH]c2cc1C,> 100 µM
20,Cc1ccc2[nH]c(=O)c(-c3nc4cc(C)c(C)cc4[nH]3)cc2c1,> 100 µM
21,O=c1[nH]c2cc3c(cc2cc1-c1nc2cc(Br)ccc2[nH]1)OCO3,> 100 µM
22,COc1ccc2[nH]c(=O)c(-c3nc4cc(Cl)ccc4[nH]3)cc2c1,> 100 µM

# Test system: BEL-7404 tumor cell line
# Test: Antitumor activity against human Bel7404 cells xenografted in Balb/c nude mouse assessed as tumor growth inhibition at 25 mg/kg/2 days, ip for 20 days measured on day 21 post last dose relative to control
# Type: functional
# Conditions: BEL-7404, ip, read-out: TGI
row,SMILES,inhibition in vivo at 25 mg/kg
1,O=c1[nH]cc(F)c(=O)[nH]1 [FLUOROURACIL],34.5%

# Test system: L02
# Test: Cytotoxicity against human HL-7702 cells after 48 hrs by MTT assay
# Type: cell-based
# Conditions: L02, 48 h
# Summary of the method: as §1
row,SMILES,IC50
1,O=c1[nH]c2cc3c(cc2cc1-c1nc2cc(F)ccc2[nH]1)OCO3,> 100 µM
2,COc1ccc2[nH]c(=O)c(-c3nc4cc(F)ccc4[nH]3)cc2c1,> 100 µM
3,Cc1ccc2[nH]c(=O)c(-c3nc4cc(Br)ccc4[nH]3)cc2c1,> 100 µM
4,COc1ccc2[nH]c(=O)c(-c3nc4cc(Br)ccc4[nH]3)cc2c1,> 100 µM
5,O=c1[nH]c2ccccc2cc1-c1nc2cc([N+](=O)[O-])ccc2[nH]1,> 100 µM
6,Cc1cc2nc(-c3cc4cc5c(cc4[nH]c3=O)OCO5)[nH]c2cc1C,> 100 µM
7,O=c1[nH]c2ccccc2cc1-c1nc2cc(Br)ccc2[nH]1,> 100 µM
8,Cc1ccc2[nH]c(=O)c(-c3nc4cc(Cl)ccc4[nH]3)cc2c1,> 100 µM
9,Cc1ccc2[nH]c(=O)c(-c3nc4cc([N+](=O)[O-])ccc4[nH]3)cc2c1,> 100 µM
10,COc1ccc2[nH]c(=O)c(-c3nc4ccccc4[nH]3)cc2c1,> 100 µM
11,O=c1[nH]c2cc3c(cc2cc1-c1nc2ccccc2[nH]1)OCO3,> 100 µM
12,COc1ccc2[nH]c(=O)c(-c3nc4cc(C)c(C)cc4[nH]3)cc2c1,> 100 µM
13,O=c1[nH]c2ccccc2cc1-c1nc2ccccc2[nH]1,> 100 µM
14,O=c1[nH]c2cc3c(cc2cc1-c1nc2cc([N+](=O)[O-])ccc2[nH]1)OCO3,> 100 µM
15,Cc1ccc2[nH]c(=O)c(-c3nc4ccccc4[nH]3)cc2c1,> 100 µM
16,O=c1[nH]c2ccccc2cc1-c1nc2cc(F)ccc2[nH]1,> 100 µM
17,Cc1ccc2[nH]c(=O)c(-c3nc4cc(F)ccc4[nH]3)cc2c1,> 100 µM
18,COc1ccc2[nH]c(=O)c(-c3nc4cc([N+](=O)[O-])ccc4[nH]3)cc2c1,> 100 µM
19,Cc1cc2nc(-c3cc4ccccc4[nH]c3=O)[nH]c2cc1C,> 100 µM
20,Cc1ccc2[nH]c(=O)c(-c3nc4cc(C)c(C)cc4[nH]3)cc2c1,> 100 µM
21,O=c1[nH]c2cc3c(cc2cc1-c1nc2cc(Br)ccc2[nH]1)OCO3,> 100 µM
22,COc1ccc2[nH]c(=O)c(-c3nc4cc(Cl)ccc4[nH]3)cc2c1,> 100 µM

# Test system: BEL-7404 tumor cell line
# Test: Cytotoxicity against human Bel7404 cells after 48 hrs by MTT assay
# Type: functional, cell-based
# Conditions: BEL-7404, 48 h
# Summary of the method: as §1
row,SMILES,IC50
1,O=c1[nH]c2cc3c(cc2cc1-c1nc2cc(F)ccc2[nH]1)OCO3,10.3 µM
2,COc1ccc2[nH]c(=O)c(-c3nc4cc(F)ccc4[nH]3)cc2c1,> 100 µM
3,Cc1ccc2[nH]c(=O)c(-c3nc4cc(Br)ccc4[nH]3)cc2c1,> 100 µM
4,COc1ccc2[nH]c(=O)c(-c3nc4cc(Br)ccc4[nH]3)cc2c1,> 100 µM
5,O=c1[nH]c2ccccc2cc1-c1nc2cc([N+](=O)[O-])ccc2[nH]1,> 100 µM
6,Cc1cc2nc(-c3cc4cc5c(cc4[nH]c3=O)OCO5)[nH]c2cc1C,15.7 µM
7,O=c1[nH]c2ccccc2cc1-c1nc2cc(Br)ccc2[nH]1,14.5 µM
8,Cc1ccc2[nH]c(=O)c(-c3nc4cc(Cl)ccc4[nH]3)cc2c1,39 µM
9,Cc1ccc2[nH]c(=O)c(-c3nc4cc([N+](=O)[O-])ccc4[nH]3)cc2c1,> 100 µM
10,O=c1[nH]cc(F)c(=O)[nH]1 [FLUOROURACIL],40.2 µM
11,COc1ccc2[nH]c(=O)c(-c3nc4ccccc4[nH]3)cc2c1,> 100 µM
12,O=c1[nH]c2cc3c(cc2cc1-c1nc2ccccc2[nH]1)OCO3,> 100 µM
13,COc1ccc2[nH]c(=O)c(-c3nc4cc(C)c(C)cc4[nH]3)cc2c1,> 100 µM
14,O=c1[nH]c2ccccc2cc1-c1nc2ccccc2[nH]1,> 100 µM
15,O=c1[nH]c2cc3c(cc2cc1-c1nc2cc([N+](=O)[O-])ccc2[nH]1)OCO3,> 100 µM
16,Cc1ccc2[nH]c(=O)c(-c3nc4ccccc4[nH]3)cc2c1,> 100 µM
17,O=c1[nH]c2ccccc2cc1-c1nc2cc(F)ccc2[nH]1,27.4 µM
18,Cc1ccc2[nH]c(=O)c(-c3nc4cc(F)ccc4[nH]3)cc2c1,> 100 µM
19,COc1ccc2[nH]c(=O)c(-c3nc4cc([N+](=O)[O-])ccc4[nH]3)cc2c1,> 100 µM
20,Cc1cc2nc(-c3cc4ccccc4[nH]c3=O)[nH]c2cc1C,> 100 µM
21,Cc1ccc2[nH]c(=O)c(-c3nc4cc(C)c(C)cc4[nH]3)cc2c1,> 100 µM
22,O=c1[nH]c2cc3c(cc2cc1-c1nc2cc(Br)ccc2[nH]1)OCO3,> 100 µM
23,COc1ccc2[nH]c(=O)c(-c3nc4cc(Cl)ccc4[nH]3)cc2c1,> 100 µM

# Test system: HepG2
# Test: Cytotoxicity against human HepG2 cells after 48 hrs by MTT assay
# Type: functional, cell-based
# Conditions: HepG2, 48 h
# Summary of the method: as §1
row,SMILES,IC50
1,O=c1[nH]c2cc3c(cc2cc1-c1nc2cc(F)ccc2[nH]1)OCO3,12.4 µM
2,COc1ccc2[nH]c(=O)c(-c3nc4cc(F)ccc4[nH]3)cc2c1,> 100 µM
3,Cc1ccc2[nH]c(=O)c(-c3nc4cc(Br)ccc4[nH]3)cc2c1,> 100 µM
4,COc1ccc2[nH]c(=O)c(-c3nc4cc(Br)ccc4[nH]3)cc2c1,> 100 µM
5,O=c1[nH]c2ccccc2cc1-c1nc2cc([N+](=O)[O-])ccc2[nH]1,> 100 µM
6,Cc1cc2nc(-c3cc4cc5c(cc4[nH]c3=O)OCO5)[nH]c2cc1C,18.7 µM
7,O=c1[nH]c2ccccc2cc1-c1nc2cc(Br)ccc2[nH]1,10.8 µM
8,Cc1ccc2[nH]c(=O)c(-c3nc4cc(Cl)ccc4[nH]3)cc2c1,26.6 µM
9,Cc1ccc2[nH]c(=O)c(-c3nc4cc([N+](=O)[O-])ccc4[nH]3)cc2c1,> 100 µM
10,COc1ccc2[nH]c(=O)c(-c3nc4ccccc4[nH]3)cc2c1,> 100 µM
11,O=c1[nH]c2cc3c(cc2cc1-c1nc2ccccc2[nH]1)OCO3,25.6 µM
12,COc1ccc2[nH]c(=O)c(-c3nc4cc(C)c(C)cc4[nH]3)cc2c1,> 100 µM
13,O=c1[nH]c2ccccc2cc1-c1nc2ccccc2[nH]1,29.6 µM
14,O=c1[nH]c2cc3c(cc2cc1-c1nc2cc([N+](=O)[O-])ccc2[nH]1)OCO3,> 100 µM
15,Cc1ccc2[nH]c(=O)c(-c3nc4ccccc4[nH]3)cc2c1,> 100 µM
16,O=c1[nH]c2ccccc2cc1-c1nc2cc(F)ccc2[nH]1,15.2 µM
17,Cc1ccc2[nH]c(=O)c(-c3nc4cc(F)ccc4[nH]3)cc2c1,> 100 µM
18,COc1ccc2[nH]c(=O)c(-c3nc4cc([N+](=O)[O-])ccc4[nH]3)cc2c1,> 100 µM
19,Cc1cc2nc(-c3cc4ccccc4[nH]c3=O)[nH]c2cc1C,> 100 µM
20,Cc1ccc2[nH]c(=O)c(-c3nc4cc(C)c(C)cc4[nH]3)cc2c1,> 100 µM
21,O=c1[nH]c2cc3c(cc2cc1-c1nc2cc(Br)ccc2[nH]1)OCO3,> 100 µM
22,COc1ccc2[nH]c(=O)c(-c3nc4cc(Cl)ccc4[nH]3)cc2c1,> 100 µM

# Test system: HepG2
# Test: Upregulation of p53 protein expression in human HepG2 cells at 10 uM after 12 hrs by Western blot analysis
# Type: functional, cell-based
# Conditions: not given
row,SMILES,Activity
1,O=c1[nH]c2ccccc2cc1-c1nc2ccccc2[nH]1,inactive

# Test system: BEL-7404 tumor cell line
# Test: Antitumor activity against human Bel7404 cells xenografted in Balb/c nude mouse assessed as relative tumor volume increment rate at 25 mg/kg/2 days, ip for 20 days measured on day 21 post last dose relative to control
# Type: functional
# Conditions: not given
row,SMILES,T/C
1,O=c1[nH]cc(F)c(=O)[nH]1 [FLUOROURACIL],56.1%

# Test system: NCI-H460
# Test: Cytotoxicity against human NCI-H460 cells after 48 hrs by MTT assay
# Type: functional, cell-based
# Conditions: NCI-H460, 48 h
# Summary of the method: as §1
row,SMILES,IC50
1,O=c1[nH]c2cc3c(cc2cc1-c1nc2cc(F)ccc2[nH]1)OCO3,> 100 µM
2,COc1ccc2[nH]c(=O)c(-c3nc4cc(F)ccc4[nH]3)cc2c1,> 100 µM
3,Cc1ccc2[nH]c(=O)c(-c3nc4cc(Br)ccc4[nH]3)cc2c1,> 100 µM
4,COc1ccc2[nH]c(=O)c(-c3nc4cc(Br)ccc4[nH]3)cc2c1,> 100 µM
5,O=c1[nH]c2ccccc2cc1-c1nc2cc([N+](=O)[O-])ccc2[nH]1,> 100 µM
6,Cc1cc2nc(-c3cc4cc5c(cc4[nH]c3=O)OCO5)[nH]c2cc1C,23.8 µM
7,O=c1[nH]c2ccccc2cc1-c1nc2cc(Br)ccc2[nH]1,16.8 µM
8,Cc1ccc2[nH]c(=O)c(-c3nc4cc(Cl)ccc4[nH]3)cc2c1,36.5 µM
9,Cc1ccc2[nH]c(=O)c(-c3nc4cc([N+](=O)[O-])ccc4[nH]3)cc2c1,> 100 µM
10,COc1ccc2[nH]c(=O)c(-c3nc4ccccc4[nH]3)cc2c1,> 100 µM
11,O=c1[nH]c2cc3c(cc2cc1-c1nc2ccccc2[nH]1)OCO3,> 100 µM
12,COc1ccc2[nH]c(=O)c(-c3nc4cc(C)c(C)cc4[nH]3)cc2c1,> 100 µM
13,O=c1[nH]c2ccccc2cc1-c1nc2ccccc2[nH]1,> 100 µM
14,O=c1[nH]c2cc3c(cc2cc1-c1nc2cc([N+](=O)[O-])ccc2[nH]1)OCO3,> 100 µM
15,Cc1ccc2[nH]c(=O)c(-c3nc4ccccc4[nH]3)cc2c1,> 100 µM
16,O=c1[nH]c2ccccc2cc1-c1nc2cc(F)ccc2[nH]1,24.2 µM
17,Cc1ccc2[nH]c(=O)c(-c3nc4cc(F)ccc4[nH]3)cc2c1,> 100 µM
18,COc1ccc2[nH]c(=O)c(-c3nc4cc([N+](=O)[O-])ccc4[nH]3)cc2c1,> 100 µM
19,Cc1cc2nc(-c3cc4ccccc4[nH]c3=O)[nH]c2cc1C,> 100 µM
20,Cc1ccc2[nH]c(=O)c(-c3nc4cc(C)c(C)cc4[nH]3)cc2c1,> 100 µM
21,O=c1[nH]c2cc3c(cc2cc1-c1nc2cc(Br)ccc2[nH]1)OCO3,> 100 µM
22,COc1ccc2[nH]c(=O)c(-c3nc4cc(Cl)ccc4[nH]3)cc2c1,> 100 µM
